# Measured values reported in ChEMBL document CHEMBL1135785, “N-[(2-Sulfo)-9-fluorenylmethoxycarbonyl](3)-gentamicin C(1) is a long-acting prodrug derivative” (J Med Chem, 2002).
# Tests used:
# [1] = target: T1, Albumin (Homo sapiens, UniProt P02768); assay: The compound was evaluated for pharmacokinetic parameters Serum albumin associating affinity
# [2] = Half life after i.v. administration to rat; format: ADME, organism-based; conditions: in vivo, iv
# Procedure, shortened: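 Rats (n = 4 per group) received 1 μmol/rat intravenously in 0.2 mL PBS, pH 7.4. Tail blood was sampled at several time points. Immunoreactive gentamicin was measured by fluorescence polarization immunoassay, with each point the mean of four rats. Circulating half-life was taken from the decline phase.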
# [3] = target: T1, Albumin; assay: The compound was evaluated for albumin associating affinity along with 2.1 M of FMS
# Procedure, shortened: (§1)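 Albumin affinity was inferred from the PNPA esterase assay. HSA (11.4 μM, 0.05 M HEPES, pH 6.7) was preincubated 10 min with graded conjugate concentrations, then given 1 mM PNPA (final). A410 was read at 60 min. The resulting IC50 values were converted to Kd estimates.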
# [4] = target: T1, Albumin; assay: Evaluated for inhibition of Serum albumin evoked PNPA hydrolysis in presence of 2.1 M of FMS; format: functional
# Procedure, shortened: (§2)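 Human serum albumin (11.4 μM) in 0.05 M HEPES, pH 6.7, was preincubated for 10 min with or without increasing concentrations of each FMS-gentamicin conjugate. PNPA was then added to a final 1 mM. Absorbance at 410 nm was read 60 min later, and IC50 was calculated for inhibition of HSA-evoked PNPA hydrolysis.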
# [5] = target: T1, Albumin; assay: Evaluated for inhibition of Serum albumin evoked PNPA hydrolysis in presence of 1.3 M of FMS; format: functional; procedure, shortened: as §2
# [6] = The compound was evaluated for pharmacokinetic parameters HSA associating affinity; format: ADME; conditions: human
# Procedure, shortened: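 Human serum albumin (11.4 μM) in 0.05 M HEPES, pH 6.7, preincubated 10 min with or without rising conjugate concentrations. p-Nitrophenyl acetate (PNPA) then added to 1 mM final. Absorbance read at 410 nm 60 min later. IC50 calculated for inhibition of HSA-evoked PNPA hydrolysis, then converted to Kd estimates. FMS-L-serine served as internal standard.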
# [7] = target: T1, Albumin; assay: Evaluated for inhibition of Serum albumin evoked PNPA hydrolysis in presence of 3.0 M of FMS; format: functional; procedure, shortened: as §2
# [8] = system: Escherichia coli; assay: The compound was evaluated for its ability to inhibit replication of Escherichia coli; format: functional, organism-based
# Procedure, shortened: (§3)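 Antibacterial potency was measured as inhibition of Escherichia coli replication, expressed as half-maximal inhibitory concentration and as percent of native gentamicin activity.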
# [9] = Half life for hydrolysis of the compound; format: ADME
# Procedure, shortened: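 Conjugate was incubated in 0.1 M NaHCO3, pH 8.5, at 37 °C. Aliquots were withdrawn over time and assayed with TNBS for the appearance of free amino groups to give the FMS hydrolysis half-life.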
# [10] = system: Escherichia coli; assay: Potency for its ability to inhibit replication of Escherichia coli; format: functional; procedure, shortened: as §3
# [11] = target: T1, Albumin; assay: Evaluated for inhibition of Serum albumin evoked PNPA hydrolysis in presence of 0.7 M of FMS; format: functional; procedure, shortened: as §2
# [12] = target: T1, Albumin; assay: The compound was evaluated for albumin associating affinity 0.7 M of FMS; procedure, shortened: as §1
# [13] = target: T1, Albumin; assay: The compound was evaluated for albumin associating affinity along with 3.0 M of FMS; procedure, shortened: as §1
# [14] = target: T1, Albumin; assay: The compound was evaluated for albumin associating affinity along with 1.3 M of FMS; procedure, shortened: as §1
# T1 sequence (P02768 whole entry): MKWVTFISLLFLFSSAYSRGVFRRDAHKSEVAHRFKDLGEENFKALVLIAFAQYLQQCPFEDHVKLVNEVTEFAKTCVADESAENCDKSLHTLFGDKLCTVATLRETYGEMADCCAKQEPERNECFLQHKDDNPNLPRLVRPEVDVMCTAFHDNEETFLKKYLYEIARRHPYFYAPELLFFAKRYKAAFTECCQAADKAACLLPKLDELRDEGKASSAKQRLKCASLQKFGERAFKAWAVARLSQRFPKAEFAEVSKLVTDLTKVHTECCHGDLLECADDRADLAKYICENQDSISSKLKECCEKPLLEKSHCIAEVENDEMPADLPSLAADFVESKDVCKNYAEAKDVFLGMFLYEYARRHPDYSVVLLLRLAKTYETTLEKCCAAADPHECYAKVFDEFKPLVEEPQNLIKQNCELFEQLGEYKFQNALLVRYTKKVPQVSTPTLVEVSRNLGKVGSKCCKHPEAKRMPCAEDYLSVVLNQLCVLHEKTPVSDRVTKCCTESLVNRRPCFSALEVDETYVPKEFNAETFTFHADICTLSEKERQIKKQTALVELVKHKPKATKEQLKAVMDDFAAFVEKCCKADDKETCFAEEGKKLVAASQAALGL
Kd [1],half-life [2],Kd [3],IC50 [4],IC50 [5],Ka [6],IC50 [7],IC50 [8],half-life [9],IC50 [11],Kd [12],Kd [13],Kd [14],SMILES,Potency [10]
20 µM,1.3 h,,,,,,,,,,,,CNC(C)[C@H]1CCC(N)[C@@H](O[C@@H]2C(N)C[C@@H](NC(=O)OCC3c4ccccc4-c4ccc(S(=O)(=O)O)cc43)C(O[C@H]3OC[C@](C)(O)C(NC)[C@@H]3O)[C@@H]2O)O1 (stereo partly specified),
,3.8 h,9.2 µM,23 µM,43 µM,131000 M⁻¹,19 µM,24 µM,8 h,80 µM,32 µM,7.6 µM,17.2 µM,CNC(C)[C@H]1CCC(NC(=O)OCC2c3ccccc3-c3ccc(S(=O)(=O)O)cc32)[C@@H](O[C@@H]2C(NC(=O)OCC3c4ccccc4-c4ccc(S(=O)(=O)O)cc43)C[C@@H](NC(=O)OCC3c4ccccc4-c4ccc(S(=O)(=O)O)cc43)C(O[C@H]3OC[C@](C)(O)C(NC)[C@@H]3O)[C@@H]2O)O1 (stereo partly specified),<1%
9.2 µM,,,,,,,,,,,,,CNC(C)[C@H]1CCC(N)[C@@H](O[C@@H]2C(NC(=O)OCC3c4ccccc4-c4ccc(S(=O)(=O)O)cc43)C[C@@H](NC(=O)OCC3c4ccccc4-c4ccc(S(=O)(=O)O)cc43)C(O[C@H]3OC[C@](C)(O)C(NC)[C@@H]3O)[C@@H]2O)O1 (stereo partly specified),
